# What was measured:
# [1] = folding enthalpy; higher = less favourable; fluorescence melt of hairpins on a sequencing array, two-state fit; settings: sodium 0.088 M
# Summary of the method: (§1)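 On a sequenced MiSeq flow cell, library hairpins with annealed Cy3 and quencher oligos were imaged for Cy3 fluorescence in 2.5 °C steps up to 60 °C, in 50 mM Na-HEPES pH 8.0, 25 mM NaCl. Normalisation used pre-quench Cy3 and control constructs. Bootstrapped two-state fits gave melting temperature and folding enthalpy, combined by inverse variance across four replicates and with fitted temperatures raised by 9.35 °C to match UV melts.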
# [2] = melting temperature; fluorescence melt of hairpins on a sequencing array, two-state fit, raised by 9.35 °C to match UV melts; settings: sodium 0.088 M
# Summary of the method: as §1
Sequence,folding enthalpy [1],Tm [2]
CCCGAGAAATCGGG (((((....))))),-19.6 kcal/mol,54.2 °C
GCGGAGACCCGC ((((....)))),-20.5 kcal/mol,52.8 °C
GCATTGGGAAACTGATGC ((((..(....)..)))),-30 kcal/mol,38.8 °C
GATCTAAACTAGATC ((((((...)))))),-23.9 kcal/mol,36.1 °C
GATCGGTTGCCCGATC ((((((....)))))),-32.5 kcal/mol,57.2 °C
GGATGACGAAAGTCCTCC (((.(((....))).))),-31.5 kcal/mol,47.1 °C
GGAGAACGAAAGTTATCC (((.(((....))).))),-37.2 kcal/mol,51.6 °C
GCGAAATTCGC ((((...)))),-18.2 kcal/mol,43.1 °C
CGGCGGCGGAAACGCCCG (((..(((....)))))),-10.4 kcal/mol,49.3 °C
GATGCCGAAAGGCAGATC ((((((....)))..))),-15.6 kcal/mol,52.2 °C
GCGATCGAAAGATGTCGC ((((((....)))..))),-22.4 kcal/mol,43 °C
GCAACGTCGAAAGACTGC (((..(((....)))))),-20.1 kcal/mol,39.1 °C
GATGGCACGAAAGTGATC (((..(((....)))))),-12.9 kcal/mol,27.2 °C
GGTGAGGGAAACCCCACC ((((.((....)).)))),-39.2 kcal/mol,50.5 °C
GATCCTCATCAGGATC ((((((....)))))),-37 kcal/mol,49.7 °C
GATCGACGATTCGATC ((((((....)))))),-37.1 kcal/mol,49.4 °C
GTTAATCGAAAGATAAC (((.(((....)))))),-16.8 kcal/mol,30.1 °C
GCGGGATCCCGC ((((....)))),-41.9 kcal/mol,59.3 °C

Sequence,folding enthalpy [1],Tm [2]
GCGGACTCCCGC ((((....)))),-32.8 kcal/mol,53.1 °C
GCCGAAGGAAACTTCAGC ((.((((....)))).)),-11.7 kcal/mol,32.9 °C
GAAGACCCGAAAGGGTTC (((..(((....)))))),-8.91 kcal/mol,32.6 °C
GTAGACGAAAGTCTATAC ((((((....)))..))),-12.2 kcal/mol,42.6 °C
GATAGGGAAACCTATC ((((((....)))))),-34.7 kcal/mol,47.6 °C
GGACTCGGAAACGAGCCC ((.((((....)))).)),-34.7 kcal/mol,53.5 °C
ATAGGGAAACCTAT (((((....))))),-11.2 kcal/mol,32.4 °C
GCAGCCGAAAGGCGATGC ((((((....)))..))),-14.2 kcal/mol,53.2 °C
GTTAGCGAAAGCTAGAAC ((((((....)))..))),-10 kcal/mol,31.5 °C
GGACGGACGAAAGTCTCC (((..(((....)))))),-13.2 kcal/mol,30.5 °C
GATCCTTGTCAGGATC ((((((....)))))),-37.6 kcal/mol,50.1 °C
GATCGGACTCCGATC ((((((...)))))),-33.8 kcal/mol,55.2 °C
GATCTCGGTAGAGATC ((((((....)))))),-32.7 kcal/mol,66.5 °C
CGTACGGAAACGTCAACG ((((((....)))..))),-13.5 kcal/mol,32.2 °C
GCGTTGGGAAACCGATGC ((.(.((....)).).)),-25.9 kcal/mol,44 °C
GATCCCCTGTGGGATC ((((((....)))))),-33.3 kcal/mol,63 °C
GGCAGCGAAAGCTAAGCC ((((((....)))..))),-25.2 kcal/mol,55.6 °C

# Source: the array DNA melting data of Ke et al. (doi:10.1101/2024.01.08.574731)
